Measurements taken from ChEMBL document CHEMBL1124862 (J Med Chem, 1990).

What was measured:
[1] = target: T1, 5-hydroxytryptamine receptor 1A (Rattus norvegicus, UniProt P19327); experiment: Displacement of [3H]8-OH-DPAT from rat cortex 5-hydroxytryptamine 1A receptor
T1 sequence (P19327 whole entry): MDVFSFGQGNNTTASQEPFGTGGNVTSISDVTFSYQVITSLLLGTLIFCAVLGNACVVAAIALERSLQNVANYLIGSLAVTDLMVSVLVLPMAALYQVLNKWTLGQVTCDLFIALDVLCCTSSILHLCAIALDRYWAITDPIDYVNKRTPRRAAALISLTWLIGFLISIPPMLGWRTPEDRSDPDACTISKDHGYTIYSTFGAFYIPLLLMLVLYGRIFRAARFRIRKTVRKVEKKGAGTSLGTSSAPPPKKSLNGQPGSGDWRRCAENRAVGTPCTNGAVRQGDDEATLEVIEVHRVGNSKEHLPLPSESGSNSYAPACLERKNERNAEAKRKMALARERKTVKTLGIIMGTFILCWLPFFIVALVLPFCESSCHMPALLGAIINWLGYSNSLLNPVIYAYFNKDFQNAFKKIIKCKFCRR

[2] = target: T2, 5-hydroxytryptamine receptor 1B (Rattus norvegicus, UniProt P28564); experiment: Inhibitory activity against 5-hydroxytryptamine 1B receptor of rat cortex using [3H]5-HT
T2 sequence (P28564 whole entry): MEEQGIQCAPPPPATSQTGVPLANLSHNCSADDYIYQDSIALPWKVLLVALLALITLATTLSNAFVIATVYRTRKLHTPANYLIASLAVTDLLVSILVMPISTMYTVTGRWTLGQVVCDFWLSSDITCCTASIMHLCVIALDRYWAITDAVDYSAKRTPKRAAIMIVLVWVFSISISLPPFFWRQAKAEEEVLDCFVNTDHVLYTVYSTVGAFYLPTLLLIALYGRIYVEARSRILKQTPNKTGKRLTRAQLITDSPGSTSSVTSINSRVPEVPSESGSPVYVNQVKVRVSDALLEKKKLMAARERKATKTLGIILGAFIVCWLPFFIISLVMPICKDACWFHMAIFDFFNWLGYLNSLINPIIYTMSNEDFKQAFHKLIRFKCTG
In short: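 Competition binding in rat cortex membranes, using the radioligand named in each line at a concentration of approximately its K_D.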

[3] = target: Serotonin 2 (5-HT2) receptor (Rattus norvegicus, UniProt P30994+P08909+P14842); experiment: Compound was evaluated for its inhibitory activity against 5-hydroxytryptamine 2 receptor of rat anterior cortex using [3H]ketanserin as the radioligand
[4] = target: T2, 5-hydroxytryptamine receptor 1B; experiment: Inhibitory activity against 5-hydroxytryptamine 1B receptor of rat cortex using [3H]5-HT as the radioligand.
[5] = target: 5-HT1A receptor (Cavia porcellus, UniProt A0A286Y074); experiment: Inhibition of Forskolin-stimulated adenylate cyclase activity against 5-hydroxytryptamine 1A receptor of guinea pig hippocampus; assay type: functional, tissue-based
In short: (§1)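 Washed membranes came from guinea pig hippocampus, rat substantia nigra or guinea pig substantia nigra. They were incubated at 30 °C with [α-³²P]ATP, 3 μM forskolin and varying agonist concentrations. The reaction was stopped with 3% SDS. [³²P]cAMP was isolated by two-column chromatography and counted by scintillation, in pmol/mg protein/min. Points were run in triplicate, and EC50 came from at least three experiments.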

[6] = organism: Rattus norvegicus; experiment: Effect of direct injection into the PVN (paraventricular medial hypothalamus) of rats on feeding behavior and the inhibition of food intake; assay type: functional
In short: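 Seven days later they were food-deprived for 24 h with water available. Each rat received a PVN infusion at 1 μL/min of test agent (16 μg) or 5-HT (32 μg) in 0.9% NaCl, or vehicle. Food eaten over 30 min was weighed. Groups were compared by two-tailed t test, and rats with misplaced cannulae were excluded after histology.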

[7] = target: T2, 5-hydroxytryptamine receptor 1B; experiment: Inhibition of Forskolin-stimulated adenylate cyclase activity against 5-hydroxytryptamine 1B receptor of rat substantia nigra; assay type: functional; in short: as §1
[8] = target: 5-hydroxytryptamine receptor 1D (Cavia porcellus, UniProt Q60484); experiment: Inhibition of Forskolin-stimulated adenylate cyclase activity against 5-hydroxytryptamine 1D receptor of guinea pig substantia nigra
5-hydroxytryptamine receptor 1D, sequence (Q60484 whole entry): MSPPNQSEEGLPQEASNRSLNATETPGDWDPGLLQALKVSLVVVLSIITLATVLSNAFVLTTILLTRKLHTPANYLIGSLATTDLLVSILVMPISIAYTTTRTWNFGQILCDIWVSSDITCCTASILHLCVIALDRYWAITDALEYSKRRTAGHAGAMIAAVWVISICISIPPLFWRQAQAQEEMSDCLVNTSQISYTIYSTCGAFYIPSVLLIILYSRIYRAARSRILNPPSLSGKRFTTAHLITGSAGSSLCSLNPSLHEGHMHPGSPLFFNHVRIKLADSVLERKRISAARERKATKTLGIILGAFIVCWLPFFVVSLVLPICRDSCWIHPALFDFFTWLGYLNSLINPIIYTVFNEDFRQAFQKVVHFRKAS
In short: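 Washed membranes from freshly dissected guinea pig substantia nigra, incubated at 30 °C with [α-³²P]ATP plus 3 μM forskolin and varying agonist concentrations. Reaction stopped with 3% SDS. [³²P]cAMP separated from [³²P]ATP on two columns and counted by liquid scintillation, as pmol/mg protein/min. EC50 from at least three experiments, each in triplicate.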

Structure (SMILES) | IC50 [1] [µM] | IC50 [2] [µM] | IC50 [3] [µM] | further results
Oc1ccc2[nH]cc(C3=CCNCC3)c2c1 | 0.03 | 0.0012 | – | –
N#Cc1ccc2[nH]cc(C3=CCNCC3)c2c1 | 0.032 | 0.0008 | – | –
Fc1ccc2[nH]cc(C3=CCNCC3)c2c1 | 0.065 | 0.0019 | – | –
CN1CCN(c2nc3cc(C(F)(F)F)ccc3n3cccc23)CC1 | 0.019 | 0.15 | 6.8 | –
FC(F)(F)c1cccc(N2CCNCC2)c1 | 0.29 | 0.027 | 0.57 | –
Brc1ccc2[nH]cc(C3=CCNCC3)c2c1 | 0.013 | 0.0032 | – | –
C1=C(c2c[nH]c3ccccc23)CCNC1 | 0.14 | – | – | IC50 [4]: 0.0037 µM
FC(F)(F)c1ccc2c(c1)nc(N1CCNCC1)c1cccn12 | 0.037 | 0.021 | > 10 | –
Clc1ccc2[nH]cc(C3=CCNCC3)c2c1 | 0.026 | 0.0033 | – | –
O=[N+]([O-])c1ccc2[nH]cc(C3=CCNCC3)c2c1 | 0.036 | 0.0035 | – | –
Oc1ccc2[nH]cc(C3=CCNCC3)c2n1 | 3 | 0.015 | > 10 | EC50 [5]: > 10 µM; g/30min [6]: 0.12; EC50 [7]: 0.056 µM
COc1ccc2[nH]cc(C3=CCNCC3)c2c1 [RU-24969] | – | 0.002 | – | –
NCCc1c[nH]c2ccc(O)cc12 [SEROTONIN] | – | – | – | EC50 [8]: 0.016 µM; g/30min [6]: 1.15
